# Test results as given in ChEMBL document CHEMBL4411275, “Design, synthesis and biological evaluation of quinoline-indole derivatives as anti-tubulin agents targeting the colchicine binding site” (Eur J Med Chem, 2019).
# Experiments:
# [1] = Toxicity in ICR mouse xenografted with […] cells assessed as body weight loss at 20 mg/kg/day, iv for 21 days; type: organism-based; settings: in vivo, 504 h
# Procedure, shortened: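 H22 cells (1×10^6) implanted s.c. in right flank of male ICR mice (five weeks old), eight per group. Body weight recorded every 2 days during treatment.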
# K562 [2] = experiment: Cell cycle arrest in human K562 cells assessed as accumulation of cells at S phase at 2 nM after 48 hrs by propidium iodide staining-based flow cytometric analysis (reference value: 19.93%); type: functional
# K562 [3] = experiment: Cell cycle arrest in human K562 cells assessed as accumulation of cells at G2 phase at 1 nM after 48 hrs by propidium iodide staining-based flow cytometric analysis (reference value: 10.51%); type: functional
# L02 = experiment: Antiproliferative activity against human LO2 cells after 72 hrs by MTT assay; type: cell-based; settings: L02, 72 h
# Procedure, shortened: (§1)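 Cells preincubated 24 h at 37 °C, 5% CO₂. Compounds added at several concentrations in medium with 0.1% DMSO for 72 h. MTT (5 mg/mL in PBS) then added for 4 h, and optical density read at 490 nm. IC50 taken from dose-response curves; mean ± SD of at least three independent experiments.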
# K562 [4] = experiment: Cell cycle arrest in human K562 cells assessed as accumulation of cells at G1 phase at 1 nM after 48 hrs by propidium iodide staining-based flow cytometric analysis (reference value: 69.57%); type: functional
# K562 [5] = experiment: Induction of apoptosis in human K562 cells at 1 nM after 48 hrs by Annexin-V/propidium iodide staining-based flow cytometric analysis (reference value: 5.96%)
# K562 [6] = experiment: Cell cycle arrest in human K562 cells assessed as accumulation of cells at S phase at 4 nM after 48 hrs by propidium iodide staining-based flow cytometric analysis (reference value: 19.93%); type: functional
# H22 (Mus musculus) [7] = experiment: Antitumor activity against mouse H22 cells xenografted in ICR mouse assessed as reduction in tumor weight at 10 mg/kg/day, iv for 21 days relative to control; set-up: scale not given: the % may be the effect or the level left
# Tubulin = Tubulin (Sus scrofa, UniProt P02554+P02550); experiment: Inhibition of porcine brain tubulin polymerization preincubated for 30 mins and measured every 2 mins for 60 mins by spectrophotometric analysis
# Bel-7402 = experiment: Antiproliferative activity against human Bel7402 cells after 72 hrs by MTT assay; type: functional, cell-based; settings: Bel-7402, 72 h; procedure, shortened: as §1
# HUVEC [8] = experiment: Antiproliferative activity against HUVEC at 2 to 4 nM after 6 hrs; type: cell-based; settings: human, 0.004 µM
# K562 [9] = experiment: Induction of mitochondrial membrane potential loss in human K562 cells assessed as intact mitochondrial membrane at 1 nM after 48 hrs by JC-1 dye-based flow cytometric analysis (RVB = 93.17%)
# K562 [10] = experiment: Cell cycle arrest in human K562 cells assessed as accumulation of cells at G2 phase at 2 nM after 48 hrs by propidium iodide staining-based flow cytometric analysis (reference value: 10.51%); type: functional
# K562 [11] = experiment: Induction of apoptosis in human K562 cells at 2 nM after 48 hrs by Annexin-V/propidium iodide staining-based flow cytometric analysis (reference value: 5.96%)
# K562/VCR = experiment: Antiproliferative activity against human VCR-resistant K562/VCR cells after 72 hrs by MTT assay; type: functional, cell-based; procedure, shortened: as §1
# A549/TR = experiment: Antiproliferative activity against human taxol-resistant A549/TR cells after 72 hrs by MTT assay; type: functional, cell-based; procedure, shortened: as §1
# HUVEC [12] = experiment: Anti-migratory activity in HUVEC after 24 hrs by inverted microscopic analysis; type: functional, cell-based; settings: Homo sapiens
# Procedure, shortened: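 Scratch wound made in monolayers with a 200 μL pipette tip, then washed twice with PBS. Medium with 1, 2 or 4 nM compound added. Phase-contrast images taken at 0 h and 24 h, and the migration distance into the wound measured manually.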
# [13] = Drug resistance index, ratio of IC50 for taxol-resistant human A549/TR cells to IC50 for human A549 cells; type: functional
# Procedure, shortened: (§2)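 Resistant and parental sensitive lines exposed to a range of compound concentrations in medium with 0.1% DMSO for 72 h at 37 °C, 5% CO2, after 24 h pre-culture. MTT added for 4 h, absorbance read at 490 nm. IC50 from dose-response curves, at least three independent experiments. DRI = IC50 resistant / IC50 parental.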
# K562 [14] = experiment: Antiproliferative activity against human K562 cells after 72 hrs by MTT assay; type: functional, cell-based; settings: K562, 72 h; procedure, shortened: as §1
# MDA-MB-231 = experiment: Antiproliferative activity against human MDA-MB-231 cells after 72 hrs by MTT assay; type: functional, cell-based; settings: MDA-MB-231, 72 h; procedure, shortened: as §1
# Tubulin (Homo sapiens) = Tubulin (Homo sapiens) (UniProt P68371+Q9H4B7+P0DPH7+P68366+Q13509+Q71U36+P04350+Q3ZCM7+P07437+P68363+Q9BQE3+Q6PEY2+Q13885+Q9BVA1+Q9BUF5); experiment: Induction of microtubule disruption in human K562 cells after 24 hrs by DAPI staining-based fluorescence assay; type: cell-based
# Procedure, shortened: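 K562 cells exposed 24 h to 1, 2 or 4 nM compound or 0.1% DMSO. Fixed in 4% paraformaldehyde and blocked 20 min with goat serum at room temperature. Incubated with anti-α-tubulin monoclonal antibody for 2 h at 37 °C, then fluorescent antibody, with DAPI nuclear counterstain. Imaged by confocal microscopy.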
# Tubulin (Sus scrofa) = Tubulin (Sus scrofa) (UniProt P02554+P02550); experiment: Inhibition of [3H]-colchicine binding to biotinylated porcine tubulin at 1 uM after 2 hrs by SPA relative to control; type: protein assay
# Procedure, shortened: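 Scintillation proximity assay: 0.08 μM [3H]colchicine incubated with biotinylated porcine tubulin (0.5 μg) and test compound for 2 h at 37 °C in 80 mM PIPES pH 6.8, 1 mM EGTA, 10% glycerol, 1 mM MgCl2, 1 mM GTP. Streptavidin SPA beads then added, and bound radioactivity counted by scintillation counter.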
# K562 [15] = experiment: Induction of mitochondrial membrane potential loss in human K562 cells assessed as intact mitochondrial membrane at 2 nM after 48 hrs by JC-1 dye-based flow cytometric analysis (RVB = 93.17%)
# [16] = Drug resistance index, ratio of IC50 for ADR-resistant human Bel7402/ADR cells to IC50 for human Bel7402 cells; type: functional; procedure, shortened: as §2
# K562 [17] = experiment: Induction of mitochondrial membrane potential loss in human K562 cells assessed as collapsed mitochondrial membrane at 1 nM after 48 hrs by JC-1 dye-based flow cytometric analysis (RVB = 6.17%)
# [18] = Drug resistance index, ratio of IC50 for VCR-resistant human K562/VCR cells to IC50 for human K562 cells; type: functional
# H22 (Mus musculus) [19] = experiment: Antiproliferative activity against mouse H22 cells after 72 hrs by MTT assay; settings: H22, 72 h
# A549 = experiment: Antiproliferative activity against human A549 cells after 72 hrs by MTT assay; type: functional, cell-based; settings: A549, 72 h; procedure, shortened: as §1
# Tubulin (Sus scrofa), sequence (P02550 whole entry, looked up): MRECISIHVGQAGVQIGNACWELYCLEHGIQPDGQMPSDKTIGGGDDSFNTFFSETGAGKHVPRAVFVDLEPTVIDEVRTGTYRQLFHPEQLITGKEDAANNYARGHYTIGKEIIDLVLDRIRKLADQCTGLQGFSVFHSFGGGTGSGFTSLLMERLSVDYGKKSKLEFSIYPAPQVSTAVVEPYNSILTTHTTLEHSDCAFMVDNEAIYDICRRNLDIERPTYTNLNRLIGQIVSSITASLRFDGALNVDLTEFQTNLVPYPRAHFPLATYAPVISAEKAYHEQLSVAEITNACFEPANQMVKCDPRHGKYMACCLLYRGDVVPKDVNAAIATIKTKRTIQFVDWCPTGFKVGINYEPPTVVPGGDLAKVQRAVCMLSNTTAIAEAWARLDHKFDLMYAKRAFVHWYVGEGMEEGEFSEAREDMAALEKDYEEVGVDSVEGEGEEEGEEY
# Tubulin (Sus scrofa), sequence (P02554 whole entry, looked up): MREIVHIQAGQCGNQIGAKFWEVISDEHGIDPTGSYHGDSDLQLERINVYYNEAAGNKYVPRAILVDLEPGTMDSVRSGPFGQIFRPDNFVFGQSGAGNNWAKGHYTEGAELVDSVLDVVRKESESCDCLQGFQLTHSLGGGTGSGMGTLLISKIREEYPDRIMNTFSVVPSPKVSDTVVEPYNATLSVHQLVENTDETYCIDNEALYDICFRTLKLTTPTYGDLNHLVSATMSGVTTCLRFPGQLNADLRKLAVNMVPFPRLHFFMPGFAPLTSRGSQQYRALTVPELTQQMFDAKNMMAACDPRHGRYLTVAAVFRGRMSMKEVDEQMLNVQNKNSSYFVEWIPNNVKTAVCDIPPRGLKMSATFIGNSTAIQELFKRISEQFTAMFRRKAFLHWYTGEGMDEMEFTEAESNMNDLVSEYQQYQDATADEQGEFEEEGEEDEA
compound,measurement,setting,value
C=C(c1ccc2c(ccn2CO)c1)c1cc(C)nc2ccccc12,Activity,[1],Non-Toxic
same,Activity,K562 [2],33.21%
same,Activity,K562 [3],12.44%
same,IC50,L02,48 nM
same,Activity,K562 [4],60.18%
same,Activity,K562 [5],25.7%
same,Activity,K562 [6],31%
same,Activity,H22 (Mus musculus) [7],48.8%
same,IC50,Tubulin,2090 nM
same,IC50,Bel-7402,10 nM
same,Activity,HUVEC [8],Non-Toxic
same,Activity,K562 [9],70.66%
same,Activity,K562 [10],16.16%
same,Activity,K562 [11],54.9%
same,IC50,K562/VCR,31 nM
same,IC50,A549/TR,119 nM
same,Activity,HUVEC [12],Dose-dependent effect
same,Ratio IC50,[13],13.2
same,IC50,K562 [14],2 nM
same,IC50,MDA-MB-231,6 nM
same,Activity,Tubulin (Homo sapiens),Dose-dependent effect
same,inhibition,Tubulin (Sus scrofa),79.4%
same,Activity,K562 [15],45.4%
same,Ratio IC50,[16],6.1
same,Activity,K562 [17],28.99%
same,Ratio IC50,[18],15.5
same,IC50,H22 (Mus musculus) [19],6 nM
same,IC50,A549,9 nM
